Measured values reported in ChEMBL document CHEMBL1914331, “N-O chemistry for antibiotics: discovery of N-alkyl-N-(pyridin-2-yl)hydroxylamine scaffolds as selective antibacterial agents using nitroso Diels-Alder and ene chemistry” (J Med Chem, 2011).
≈ marks a conversion by molar mass, not a printed value.

Assays:
[1] = test system: Staphylococcus aureus; assay: Antimicrobial activity against Staphylococcus aureus SG511 assessed after 18 hrs by broth microdilution method; type: functional; conditions: SG511, 18 h
Summary of the method: (§1)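 CLSI broth microdilution in cation-adjusted MHII broth. 20 mM DMSO stocks were diluted to 512 µM, then serially 2-fold, giving final 128–0.0625 µM with 5×10⁵ CFU/mL inoculum. Incubated 18 h at 37 °C. MIC90 was the lowest concentration giving 90% inhibition by visual turbidity versus DMSO wells. Run in triplicate.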

[2] = test system: Micrococcus luteus; assay: Antimicrobial activity against Micrococcus luteus ATCC 10240 assessed after 18 hrs by broth microdilution method; type: functional; conditions: ATCC 10240, 18 h; summary of the method: as §1
[3] = test system: PC-3; assay: Cytotoxicity against human PC3 cells; type: cell-based
[4] = test system: HeLa; assay: Cytotoxicity against human HeLa cells; type: cell-based
[5] = test system: Enterococcus faecalis; assay: Antimicrobial activity against Enterococcus faecalis ATCC 49532 assessed after 18 hrs by broth microdilution method; type: functional; conditions: ATCC 49532, 18 h; summary of the method: as §1
[6] = test system: Enterococcus faecalis; assay: Antimicrobial activity against Enterococcus faecalis ATCC 49532 after 24 hrs by Kirby-Bauer agar diffusion assay; type: functional
Summary of the method: (§2)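 Modified Kirby-Bauer well diffusion. Overnight LB cultures (18–24 h) were standardized in 0.9% saline to 0.5 McFarland and mixed into melted MHII agar at 47–50 °C, giving ~5×10³ CFU/mL. 9 mm wells received 50 µL of 2.0 mM compound in 10:1 MeOH:DMSO. Plates were incubated 24 h at 37 °C, then growth-inhibition zone diameter was measured (mm) by caliper.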

[7] = test system: MCF7; assay: Cytotoxicity against human MCF7 cells; type: cell-based
[8] = test system: Micrococcus luteus; assay: Antimicrobial activity against Micrococcus luteus ATCC 10240 after 24 hrs by Kirby-Bauer agar diffusion assay; type: functional; summary of the method: as §2
[9] = test system: Staphylococcus aureus; assay: Antimicrobial activity against Staphylococcus aureus SG511 after 24 hrs by Kirby-Bauer agar diffusion assay; type: functional; summary of the method: as §2

SMILES	MIC90 [1]	MIC90 [2]	MIC90 [5]	Activity [3]	Activity [4]	diameter of the inhibition zone (DIZ) [6]	Activity [7]	diameter of the inhibition zone (DIZ) [8]	diameter of the inhibition zone (DIZ) [9]
C=C(C)C(C)N(O)c1ncccc1C (racemic)	> 128 µM	16 µM (≈ 3.08 µg/mL)	> 128 µM	Non-toxic	Non-toxic	19 mm	Non-toxic	25 mm	10 mm
c1ccc(CNc2ccccn2)cc1	> 128 µM	> 128 µM	> 128 µM	Non-toxic	Non-toxic	0 mm	Non-toxic	0 mm	0 mm
ON(Cc1ccccc1)Cc1ccccn1	> 128 µM	> 128 µM	> 128 µM	Non-toxic	Non-toxic	0 mm	Non-toxic	0 mm	0 mm
ON(CCc1ccccc1)c1ccccn1	> 128 µM	128 µM (≈ 27.4 µg/mL)	> 128 µM	Non-toxic	Non-toxic	15 mm	Non-toxic	16 mm	0 mm
CN(O)c1ccccn1	> 128 µM	≥ 128 µM	> 128 µM	Non-toxic	Non-toxic	0 mm	Non-toxic	18 mm	0 mm
CCCN(O)c1ccccn1	> 128 µM	> 128 µM	> 128 µM	Non-toxic	Non-toxic	0 mm	Non-toxic	13 mm	0 mm
CCCCCCN(O)c1ccccn1	> 128 µM	128 µM (≈ 24.9 µg/mL)	> 128 µM	Non-toxic	Non-toxic	16 mm	Non-toxic	15 mm	17 mm
CO[C@H]1C=CCC[C@@H]1N(OC(C)=O)c1ccc(Br)cn1 (racemic)	> 128 µM	32 µM (≈ 10.9 µg/mL)	> 128 µM	Non-toxic	Non-toxic	0 mm	Non-toxic	22 mm	0 mm
C=C(C)C(C)N(O)c1cccc(CC)n1 (racemic)	> 128 µM	2 µM (≈ 0.413 µg/mL)	> 128 µM	Non-toxic	Non-toxic	22 mm	Non-toxic	52 mm	11 mm
COc1ccc(CON(Cc2ccccc2)c2ccccn2)cc1	> 128 µM	> 128 µM	> 128 µM	Non-toxic	Non-toxic	0 mm	Non-toxic	0 mm	0 mm
CO[C@H]1C=CCC[C@@H]1Nc1ccc(Br)cn1 (racemic)	> 128 µM	> 128 µM	> 128 µM	Non-toxic	Non-toxic	0 mm	Non-toxic	0 mm	0 mm
ON(Cc1cccc(Oc2ccccc2)c1)c1ccccn1	> 128 µM	> 128 µM	> 128 µM	Non-toxic	Non-toxic	0 mm	Non-toxic	12 mm	13 mm
CO[C@H]1C=CCC[C@@H]1N(O)c1ccc(Br)cn1 (racemic)	≥ 128 µM	4 µM (≈ 1.2 µg/mL)	> 128 µM	Non-toxic	Non-toxic	20 mm	Non-toxic	34 mm	18 mm
C=C(C)C(C)N(O)c1ncc(Cl)cc1Cl (racemic)	> 128 µM	16 µM (≈ 3.95 µg/mL)	> 128 µM	Non-toxic	Non-toxic	14 mm	Non-toxic	27 mm	0 mm

Continued, in another order:

MIC90 [1]	MIC90 [2]	MIC90 [5]	SMILES	Activity [3]	Activity [4]	diameter of the inhibition zone (DIZ) [6]	Activity [7]	diameter of the inhibition zone (DIZ) [8]	diameter of the inhibition zone (DIZ) [9]
> 128 µM	64 µM (≈ 11.7 µg/mL)	> 128 µM	C=C(C)C(C)N(O)c1cc(C)on1 (racemic)	Non-toxic	Non-toxic	13 mm	Non-toxic	21 mm	0 mm
128 µM (≈ 29.2 µg/mL)	8 µM (≈ 1.83 µg/mL)	> 128 µM	C=C(C)C(C)N(O)c1ccc2ccccc2n1 (racemic)	Non-toxic	Non-toxic	13 mm	Non-toxic	31 mm	13 mm
> 128 µM	128 µM (≈ 34.3 µg/mL)	> 128 µM	ON(Cc1ccc(C(F)(F)F)cc1)c1ccccn1	Non-toxic	Non-toxic	15 mm	Non-toxic	16 mm	15 mm
> 128 µM	4 µM (≈ 1.08 µg/mL)	> 128 µM	C=C(C)C(C)N(O)c1ccc(Br)c(C)n1 (racemic)	Non-toxic	Non-toxic	12 mm	Non-toxic	35 mm	13 mm
> 128 µM	128 µM (≈ 35.9 µg/mL)	> 128 µM	C=C(C)C(C)N(O)c1ncc(C(F)(F)F)cc1Cl (racemic)	Non-toxic	Non-toxic	13 mm	Non-toxic	15 mm	0 mm
128 µM (≈ 27.2 µg/mL)	2 µM (≈ 0.425 µg/mL)	≥ 128 µM	C=C(C)C(C)N(O)c1ccc(Cl)cn1 (racemic)	Non-toxic	Non-toxic	21 mm	Non-toxic	40 mm	18 mm
> 128 µM	2 µM (≈ 0.581 µg/mL)	> 128 µM	C=C(C)C(CC/C(C)=C/CO)N(O)c1cccc(CC)n1 (racemic)	Non-toxic	Non-toxic	19 mm	Non-toxic	31 mm	18 mm
32 µM (≈ 7.24 µg/mL)	64 µM (≈ 14.5 µg/mL)	> 128 µM	C=C(CN(O)c1ccccn1)c1ccccc1	Non-toxic	Non-toxic	18 mm	Non-toxic	20 mm	19 mm
128 µM (≈ 25.6 µg/mL)	64 µM (≈ 12.8 µg/mL)	> 128 µM	ON(Cc1ccccc1)c1ccccn1	Non-toxic	Non-toxic	20 mm	Non-toxic	24 mm	18 mm
128 µM (≈ 30 µg/mL)	16 µM (≈ 3.75 µg/mL)	> 128 µM	C=C(C)C(CCC(C)=O)N(O)c1ccccn1 (racemic)	Non-toxic	Non-toxic	16 mm	Non-toxic	30 mm	15 mm
128 µM (≈ 22.8 µg/mL)	8 µM (≈ 1.43 µg/mL)	> 128 µM	C=C(C)C(C)N(O)c1ccccn1 (racemic)	Non-toxic	Non-toxic	22 mm	Non-toxic	31 mm	18 mm
128 µM (≈ 24.6 µg/mL)	4 µM (≈ 0.769 µg/mL)	> 128 µM	C=C(C)C(C)N(O)c1cc(C)ccn1 (racemic)	Non-toxic	Non-toxic	22 mm	Non-toxic	29 mm	20 mm
